Test results reported in article PMC6001687 (The Journal of Dermatology, 2018).
Where “and” joins values, the source holds several entries; their conditions need not be identical. Identical values can stand only once.

How the values were obtained:
[1] = tested on: JAK2; settings: read-out: half maximal inhibitory concentration, JAK2; cited from earlier work
[2] = p.o. administration; ref data not published; cited from earlier work
[3] = Plasma pharmacokinetics after topical application, QBX1‐2 study; format: in vivo, human
How it was run: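 Japanese healthy male volunteers or adult atopic dermatitis patients; 5 g ointment to back skin or eczematous areas, either once (removed at 24 h) or twice daily at 12-h intervals for 7 days. Plasma at 0–48 h after single dose; repeated dosing on days 1 and 7 at 0–24 h after morning dose, plus day-4 trough. LC-MS/MS, LLOQ 1 ng/mL (below set to zero); non-compartmental. Tmax as median.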

[4] = tested on: JAK3; settings: read-out: half maximal inhibitory concentration, JAK3; cited from earlier work
[5] = tested on: Tyk2; settings: read-out: half maximal inhibitory concentration, Tyk2; cited from earlier work
[6] = Urine pharmacokinetics after topical application, QBX1‐2 study; format: in vivo, human
How it was run: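 Adult atopic dermatitis patients; 5 g ointment to eczematous areas twice daily for 7 days. On day 7, urine collected at 0–4, 4–8, 8–12 and 12–24 h, assayed by LC-MS/MS (LLOQ 25 ng/mL). Amount excreted = sum over intervals of concentration × urine volume. Renal clearance = amount excreted ÷ plasma AUCtau (12-h dosing interval, non-compartmental).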

[7] = tested on: JAK1; settings: read-out: half maximal inhibitory concentration, JAK1; cited from earlier work

Tmax ([3]; human, plasma, topical, 5 g of 3% ointment twice daily): 4 h
CL renal ([6]; human, urine and plasma, topical, 5 g of 3% ointment twice daily): 330 mL/min
fe (fraction excreted into urine to the applied dose) ([6]; part 1, healthy volunteers, single application of 3% JTE‐052 ointment, 0–48‐h interval, n = 6): 0.016% and 0.016 ± 0.007%
fe (fraction excreted into urine to the applied dose) ([6]; part 2, AD patients, single application of 1% JTE‐052 ointment, 0–48‐h interval, n = 6): 0.382% and 0.382 ± 0.341%
fe (fraction excreted into urine to the applied dose) ([6]; part 2, AD patients, single application of 3% JTE‐052 ointment, 0–48‐h interval, n = 5): 0.406% and 0.406 ± 0.508%
fe (fraction excreted into urine to the applied dose) ([6]; part 3, AD patients, repeated application of 1% JTE‐052 ointment, day 7 after the morning application, 0–12‐h interval, n = 8): 0.191% and 0.191 ± 0.174%
fe (fraction excreted into urine to the applied dose) ([6]; part 3, AD patients, repeated application of 3% JTE‐052 ointment, day 7 after the morning application, 0–12‐h interval, n = 7): 0.289% and 0.289 ± 0.136%
SMILES: C[C@H]1CN(C(=O)CC#N)[C@]12CCN(c1ncnc3[nH]ccc13)C2 [JTE‐052]
half‐life [2]: ~ 4 h
